Results reported in ChEMBL document CHEMBL1781961, “Synthesis and in vitro antibacterial activity of 7-(3-alkoxyimino-4-amino-4-methylpiperidin-1-yl) fluoroquinolone derivatives” (Eur J Med Chem, 2011).
In brackets after ≈: the same amount, converted by molar mass.

Columns and labels:
Enterococcus faecalis [1] = experiment: Ratio of levofloxacin MIC to compound MIC for Enterococcus faecalis; format: functional
Procedure, shortened: (§1)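 MICs were measured by agar dilution on plates carrying serial twofold dilutions from […] down to 0.03. Plates were inoculated with 10⁴ cfu and incubated at 35 °C for 18 h. MIC was taken as the lowest concentration giving no visible growth. The ratio is the reference quinolone MIC divided by the test compound MIC for the same strain.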

Enterococcus faecalis [2] = experiment: Ratio of gemifloxacin MIC to compound MIC for Enterococcus faecalis; format: functional; procedure, shortened: as §1
Enterococcus faecalis [3] = experiment: Ratio of gatifloxacin MIC to compound MIC for Enterococcus faecalis; format: functional; procedure, shortened: as §1
[4] = test system: Staphylococcus epidermidis; experiment: Ratio of levofloxacin MIC to compound MIC for methicillin-sensitive Staphylococcus epidermidis 09-6; format: functional; procedure, shortened: as §1
Streptococcus pneumoniae [5] = experiment: Ratio of levofloxacin MIC to compound MIC for Streptococcus pneumoniae 08-4; format: functional; procedure, shortened: as §1
Staphylococcus aureus [6] = experiment: Antibacterial activity against 10^4 CFU Staphylococcus aureus ATCC 25923 after 18 hrs by CLSI agar dilution method; format: functional; conditions: ATCC 25923, 18 h
Staphylococcus aureus [7] = experiment: Antibacterial activity against 10^4 CFU methicillin-sensitive Staphylococcus aureus 08-1 after 18 hrs by CLSI agar dilution method; format: functional; conditions: 08-1, 18 h
Staphylococcus aureus [8] = experiment: Antibacterial activity against 10^4 CFU methicillin-resistant Staphylococcus aureus 08-1 after 18 hrs by CLSI agar dilution method; format: functional; conditions: 08-1, 18 h
[9] = test system: Staphylococcus epidermidis; experiment: Antibacterial activity against 10^4 CFU methicillin-sensitive Staphylococcus epidermidis 09-6 after 18 hrs by CLSI agar dilution method; format: functional; conditions: 09-6, 18 h
[10] = test system: Staphylococcus epidermidis; experiment: Antibacterial activity against 10^4 CFU methicillin-resistant Staphylococcus epidermidis 09-2 after 18 hrs by CLSI agar dilution method; format: functional; conditions: 09-2, 18 h
Streptococcus pneumoniae [11] = experiment: Antibacterial activity against 10^4 CFU Streptococcus pneumoniae 08-4 after 18 hrs by CLSI agar dilution method; format: functional; conditions: 08-4, 18 h
Enterococcus faecalis [12] = experiment: Antibacterial activity against 10^4 CFU Enterococcus faecalis 08-10 after 18 hrs by CLSI agar dilution method; format: functional; conditions: 08-10, 18 h
Enterococcus faecalis [13] = experiment: Antibacterial activity against 10^4 CFU Enterococcus faecalis 08-12 after 18 hrs by CLSI agar dilution method; format: functional; conditions: 08-12, 18 h
Enterococcus faecium [14] = experiment: Antibacterial activity against 10^4 CFU Enterococcus faecium 08-2 after 18 hrs by CLSI agar dilution method; format: functional; conditions: 08-2, 18 h
Enterococcus faecium [15] = experiment: Antibacterial activity against 10^4 CFU Enterococcus faecium 06-7 after 18 hrs by CLSI agar dilution method; format: functional; conditions: 06-7, 18 h
Escherichia coli [16] = experiment: Antibacterial activity against 10^4 CFU Escherichia coli ATCC 25922 after 18 hrs by CLSI agar dilution method; format: functional; conditions: ATCC 25922, 18 h
Escherichia coli [17] = experiment: Antibacterial activity against 10^4 CFU Escherichia coli 08-21 after 18 hrs by CLSI agar dilution method; format: functional; conditions: 08-21, 18 h
Klebsiella pneumoniae [18] = experiment: Antibacterial activity against 10^4 CFU Klebsiella pneumoniae 09-22 after 18 hrs by CLSI agar dilution method; format: functional; conditions: 09-22, 18 h
Klebsiella pneumoniae [19] = experiment: Antibacterial activity against 10^4 CFU Klebsiella pneumoniae 09-23 after 18 hrs by CLSI agar dilution method; format: functional; conditions: 09-23, 18 h
Pseudomonas aeruginosa [20] = experiment: Antibacterial activity against 10^4 CFU Pseudomonas aeruginosa ATCC 27853 after 18 hrs by CLSI agar dilution method; format: functional; conditions: ATCC 27853, 18 h
Pseudomonas aeruginosa [21] = experiment: Antibacterial activity against 10^4 CFU Pseudomonas aeruginosa 09-32 after 18 hrs by CLSI agar dilution method; format: functional; conditions: 09-32, 18 h
[22] = Cytotoxicity against MDCK cells after 48 hrs by CPE assay; format: cell-based, Canis lupus familiaris; conditions: dog
Procedure, shortened: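 MDCK cells kept in Minimum Essential Medium with Earle's salt plus 10% fetal bovine serum at 37 °C, 5% CO₂. […] Medium then replaced by assay medium with or without compound. After 48 h exposure, viability read by CPE assay. CC₅₀ calculated by Reed–Muench analysis.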

Work on `CO/N=C1\CN(c2c(F)cc3c(=O)c(C(=O)O)cn(C4CC4)c3c2OC)CCC1(C)N` (configuration not stated) yielded a Ratio (Enterococcus faecalis [1]) of 4, a Ratio (Enterococcus faecalis [2]) of 4 and a Ratio (Enterococcus faecalis [3]) of 4. It also gave a Ratio [4] of 16, a Ratio (Streptococcus pneumoniae [5]) of 4 and an MIC (Staphylococcus aureus [6]) of 0.125 µg/mL (≈ 0.289 µM). For the same compound, the MIC (Staphylococcus aureus [7]) was 0.25 µg/mL (≈ 0.578 µM), the MIC (Staphylococcus aureus [8]) was 0.25 µg/mL (≈ 0.578 µM) and the MIC [9] was 0.25 µg/mL (≈ 0.578 µM). For the same compound, the MIC [10] was 0.25 µg/mL (≈ 0.578 µM), the MIC (Streptococcus pneumoniae [11]) was 0.5 µg/mL (≈ 1.16 µM) and the MIC (Enterococcus faecalis [12]) was 1 µg/mL (≈ 2.31 µM). For the same compound, the MIC (Enterococcus faecalis [13]) was 1 µg/mL (≈ 2.31 µM), the MIC (Enterococcus faecium [14]) was greater than 128 µg/mL and the MIC (Enterococcus faecium [15]) was greater than 128 µg/mL. For the same compound, the MIC (Escherichia coli [16]) was greater than 128 µg/mL, the MIC (Escherichia coli [17]) was greater than 128 µg/mL and the MIC (Klebsiella pneumoniae [18]) was greater than 128 µg/mL. It also gave an MIC (Klebsiella pneumoniae [19]) greater than 128 µg/mL, an MIC (Pseudomonas aeruginosa [20]) of 16 µg/mL (≈ 37 µM) and an MIC (Pseudomonas aeruginosa [21]) of 8 µg/mL (≈ 18.5 µM). The CC50 at 48 h [22] was 729 µM.
